Experiments:
[1] = Octanol-water partition coefficient, log D of the compound at pH 7.4; type: physicochemical
In short: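 About 74 kBq radiotracer was shaken in PBS pH 7.4 / octanol (1:1 mL), vortexed 1 min three times at room temperature, then centrifuged (3,000 rpm, 5 min). Both phases were gamma-counted. Three independent experiments in duplicate.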

[2] = Ratio of drug level in tumor to blood in C57BL/6J mouse harboring mouse B16-Bl6 cells at 9 to 12 MBq, iv after 3 hrs by PET analysis; type: ADME, organism-based
In short: (§1)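 Ex vivo biodistribution. C57BL/6J mice bearing subcutaneous B16Bl6 tumours (3x10⁵ cells, shoulder), day 10 or 14, received [18F]tracer iv (9-12 MBq). They were killed by CO₂ at 1, 2 or 3 h. Tumours and organs were excised, weighed and gamma-counted. Results are decay-corrected % ID/g; ratios are tumour over tissue. n=3-6 per group; mean ± SD.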

Brain [3] = assay: Biodistribution in brain of C57BL/6J mouse harboring mouse B16-Bl6 cells at 9 to 12 MBq, iv after 3 hrs by PET analysis; type: ADME, organism-based; conditions: in vivo
In short: (§2)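 Ex vivo dissection in B16Bl6-bearing C57BL/6J mice (3x10⁵ cells s.c. right shoulder), done at day 10 or 14 after implantation. The ¹⁸F tracer was given i.v. at 9-12 MBq. Mice were killed by CO₂ at 1, 2 or 3 h. Tumor, organs and tissues were excised, weighed and gamma-counted, then decay-corrected and expressed as %ID/g. n=3-6 per group; mean ± SD.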

Heart [4] = assay: Biodistribution in heart of C57BL/6J mouse harboring mouse B16-Bl6 cells at 9 to 12 MBq, iv after 3 hrs by PET analysis; type: ADME, organism-based; conditions: in vivo; in short: as §2
Kidney = assay: Biodistribution in kidney of C57BL/6J mouse harboring mouse B16-Bl6 cells at 9 to 12 MBq, iv after 3 hrs by PET analysis; type: ADME, organism-based; conditions: in vivo; in short: as §2
Spleen [5] = assay: Biodistribution in spleen of C57BL/6J mouse harboring mouse B16-Bl6 cells at 9 to 12 MBq, iv after 3 hrs by PET analysis; type: ADME, organism-based; conditions: in vivo; in short: as §2
Mus musculus [6] = assay: Biodistribution in cecum of C57BL/6J mouse harboring mouse B16-Bl6 cells at 9 to 12 MBq, iv after 3 hrs by PET analysis; type: ADME, organism-based, Caecum; conditions: in vivo; in short: as §2
Liver = assay: Biodistribution in liver of C57BL/6J mouse harboring mouse B16-Bl6 cells at 9 to 12 MBq, iv after 3 hrs by PET analysis; type: ADME, organism-based; conditions: in vivo; in short: as §2
Brain [7] = assay: Biodistribution in brain of C57BL/6J mouse harboring mouse B16-Bl6 cells at 9 to 12 MBq, iv after 2 hrs by PET analysis; type: ADME, organism-based; conditions: in vivo; in short: as §2
Spleen [8] = assay: Biodistribution in spleen of C57BL/6J mouse harboring mouse B16-Bl6 cells at 9 to 12 MBq, iv after 2 hrs by PET analysis; type: ADME, organism-based; conditions: in vivo; in short: as §2
Mus musculus [9] = assay: Biodistribution in small intestine of C57BL/6J mouse harboring mouse B16-Bl6 cells at 9 to 12 MBq, iv after 2 hrs by PET analysis; type: ADME, organism-based; conditions: in vivo; in short: as §2
Zone of skin [10] = assay: Biodistribution in skin of C57BL/6J mouse harboring mouse B16-Bl6 cells at 9 to 12 MBq, iv after 2 hrs by PET analysis; type: ADME, organism-based; conditions: in vivo; in short: as §2
Bone [11] = assay: Biodistribution in bones of C57BL/6J mouse harboring mouse B16-Bl6 cells at 9 to 12 MBq, iv after 2 hrs by PET analysis; type: ADME, organism-based, Bone element; conditions: in vivo; in short: as §2
Mus musculus [12] = assay: Biodistribution in tumor of C57BL/6J mouse harboring mouse B16-Bl6 cells at 9 to 12 MBq, iv after 2 hrs by PET analysis; type: ADME, organism-based, Neoplasm; conditions: in vivo; in short: as §1
Nucleic Acid = assay: Ratio of drug level in tumor to bone in C57BL/6J mouse harboring mouse B16-Bl6 cells at 9 to 12 MBq, iv after 1 hr by PET analysis; type: ADME, organism-based; conditions: in vivo; in short: as §1
Brain [13] = assay: Biodistribution in brain of C57BL/6J mouse harboring mouse B16-Bl6 cells at 9 to 12 MBq, iv after 1 hr by PET analysis; type: ADME, organism-based; conditions: in vivo; in short: as §2
Heart [14] = assay: Biodistribution in heart of C57BL/6J mouse harboring mouse B16-Bl6 cells at 9 to 12 MBq, iv after 1 hr by PET analysis; type: ADME, organism-based; conditions: in vivo; in short: as §2
Lung = assay: Biodistribution in lung of C57BL/6J mouse harboring mouse B16-Bl6 cells at 9 to 12 MBq, iv after 1 hr by PET analysis; type: ADME, organism-based; conditions: in vivo; in short: as §2
Spleen [15] = assay: Biodistribution in spleen of C57BL/6J mouse harboring mouse B16-Bl6 cells at 9 to 12 MBq, iv after 1 hr by PET analysis; type: ADME, organism-based; conditions: in vivo; in short: as §2
Mus musculus [16] = assay: Biodistribution in colon and feces of C57BL/6J mouse harboring mouse B16-Bl6 cells at 9 to 12 MBq, iv after 1 hr by PET analysis; type: ADME, organism-based; conditions: in vivo; in short: as §2
Mus musculus [17] = assay: Biodistribution in small intestine of C57BL/6J mouse harboring mouse B16-Bl6 cells at 9 to 12 MBq, iv after 1 hr by PET analysis; type: ADME, organism-based; conditions: in vivo; in short: as §2
Zone of skin [18] = assay: Biodistribution in skin of C57BL/6J mouse harboring mouse B16-Bl6 cells at 9 to 12 MBq, iv after 1 hr by PET analysis; type: ADME, organism-based; conditions: in vivo; in short: as §2
Blood = assay: Biodistribution in blood of C57BL/6J mouse harboring mouse B16-Bl6 cells at 9 to 12 MBq, iv after 1 hr by PET analysis; type: ADME, organism-based; conditions: in vivo; in short: as §2
Mus musculus [19] = assay: Biodistribution in eyes of C57BL/6J mouse harboring mouse B16-Bl6 cells at 9 to 12 MBq, iv after 1 hr by PET analysis; type: ADME, organism-based, Eye; conditions: in vivo; in short: as §2
Bone [20] = assay: Biodistribution in bones of C57BL/6J mouse harboring mouse B16-Bl6 cells at 9 to 12 MBq, iv after 1 hr by PET analysis; type: ADME, organism-based, Bone element; conditions: in vivo; in short: as §2
[21] = Ratio of drug level in tumor to bone in C57BL/6J mouse harboring mouse B16-Bl6 cells at 8 to 12 MBq, iv after 1 hr by PET analysis; type: ADME, organism-based; conditions: in vivo
In short: (§3)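 Static whole-body PET at 1 h after tail-vein injection of [18F]tracer (9-12 MBq/0.15 mL) in C57BL/6J mice carrying subcutaneous B16Bl6 shoulder tumours (3x10⁵ cells), imaged day 10 or 14. Mice under ketamine/xylazine ip. 25 min acquisition, OSEM reconstruction. ROI % ID/g = counts/g/min ÷ injected dose; ratios = tumour % ID/g ÷ organ % ID/g. n=2-8; mean ± SD.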

Mus musculus [22] = assay: Biodistribution in eye of C57BL/6J mouse harboring mouse B16-Bl6 cells at 8 to 12 MBq, iv after 1 hr by PET analysis; type: ADME, organism-based; conditions: in vivo
In short: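 C57BL/6J mice were inoculated s.c. on the right shoulder with 3x10⁵ B16Bl6 cells in PBS under isoflurane, and imaged at day 10 or 14 (tumor volume 431.8 ± 154.3 mm³). The ¹⁸F tracer was given i.v. via tail vein, 8-12 MBq (methods: 9-12 MBq/0.15 mL). Under ketamine/xylazine i.p., a 25-min whole-body static PET scan ran at 1 h. ROI %ID/g = counts/g/min ÷ injected dose. n=2-8; mean ± SD.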

Mus musculus [23] = assay: Biodistribution in tumor of C57BL/6J mouse harboring mouse B16-Bl6 cells at 8 to 12 MBq, iv after 1 hr by PET analysis; type: ADME, organism-based, Neoplasm; conditions: in vivo; in short: as §3

`CCN(CCNC(=O)c1cnc2cc(I)ccc2n1)CCOCCOCCOCCOCCOCCOCCOCC[18F]` showed a logD [1] of 0.95, a Kp at 3 h [2] of 5.27 and a Drug uptake (Brain [3]) of 1.72 % ID/g. For the same molecule, the Drug uptake (Heart [4]) was 3 % ID/g, the Drug uptake (Kidney) was 2.6 % ID/g and the Drug uptake (Spleen [5]) was 2.35 % ID/g. It also gave a Drug uptake (Mus musculus [6]) of 29.31 % ID/g, a Drug uptake (Liver) of 2.6 % ID/g and a Drug uptake (Brain [7]) of 1.03 % ID/g. It also gave a Drug uptake (Spleen [8]) of 2.38 % ID/g, a Drug uptake (Mus musculus [9]) of 19.51 % ID/g and a Drug uptake (Zone of skin [10]) of 0.94 % ID/g. It also gave a Drug uptake (Bone [11]) of 2.13 % ID/g, a Drug uptake (Mus musculus [12]) of 5.81 % ID/g and a Ratio (Nucleic Acid) of 5.35. For the same molecule, the Drug uptake (Brain [13]) was 1.03 % ID/g, the Drug uptake (Heart [14]) was 1.58 % ID/g and the Drug uptake (Lung) was 1.75 % ID/g. For the same molecule, the Drug uptake (Spleen [15]) was 2.35 % ID/g, the Drug uptake (Mus musculus [16]) was 7.39 % ID/g and the Drug uptake (Mus musculus [17]) was 16.68 % ID/g. For the same molecule, the Drug uptake (Zone of skin [18]) was 1.22 % ID/g, the Drug uptake (Blood) was 1.15 % ID/g and the Drug uptake (Mus musculus [19]) was 12.24 % ID/g. For the same molecule, the Drug uptake (Bone [20]) was 1.82 % ID/g, the Ratio [21] was 2.67 and the Drug uptake (Mus musculus [22]) was 5.53 % ID/g. For the same molecule, the Drug uptake (Mus musculus [23]) was 6.63 % ID/g.
`CCN(CCNC(=O)c1cnc2cc(I)ccc2n1)CCOCCOCCOCC[18F]` gave a logD [1] of 1.52, a Kp at 3 h [2] of 14.4 and a Drug uptake (Brain [3]) of 1.37 % ID/g. The Drug uptake (Heart [4]) was 2.32 % ID/g, the Drug uptake (Kidney) was 2.19 % ID/g and the Drug uptake (Spleen [5]) was 1.87 % ID/g. For the same molecule, the Drug uptake (Mus musculus [6]) was 10.79 % ID/g, the Drug uptake (Liver) was 1.99 % ID/g and the Drug uptake (Brain [7]) was 1.39 % ID/g. It also gave a Drug uptake (Spleen [8]) of 2.88 % ID/g, a Drug uptake (Mus musculus [9]) of 4.28 % ID/g and a Drug uptake (Zone of skin [10]) of 1.51 % ID/g. It also gave a Drug uptake (Bone [11]) of 1.96 % ID/g, a Drug uptake (Mus musculus [12]) of 13.07 % ID/g and a Ratio (Nucleic Acid) of 10.11. It also gave a Drug uptake (Brain [13]) of 1.82 % ID/g, a Drug uptake (Heart [14]) of 2.72 % ID/g and a Drug uptake (Lung) of 1.86 % ID/g. It also gave a Drug uptake (Spleen [15]) of 3.72 % ID/g, a Drug uptake (Mus musculus [16]) of 7.17 % ID/g and a Drug uptake (Mus musculus [17]) of 7.58 % ID/g. For the same molecule, the Drug uptake (Zone of skin [18]) was 1.44 % ID/g, the Drug uptake (Blood) was 1.42 % ID/g and the Drug uptake (Mus musculus [19]) was 18.36 % ID/g. For the same molecule, the Drug uptake (Bone [20]) was 1.4 % ID/g, the Ratio [21] was 7.65 and the Drug uptake (Mus musculus [22]) was 10.5 % ID/g. The Drug uptake (Mus musculus [23]) was 14.33 % ID/g.

Reference: ChEMBL document CHEMBL2440113, “Synthesis, radiofluorination, and in vivo evaluation of novel fluorinated and iodinated radiotracers for PET imaging and targeted radionuclide therapy of melanoma” (J Med Chem, 2013)
